Where a name gives a salt, the structure may show the parent alone. Calls of active or inactive are those of the source. The calls are words filed in the database; no cut-off is given here.
Columns and labels:
[1] = Cytotoxicity against human MGC803 cells after 72 hrs by MTT assay; type: functional, cell-based; details: MGC-803, 72 h
[2] = Cytotoxicity against human HCT116 cells after 72 hrs by MTT assay; type: functional, cell-based; details: HCT-116, 72 h
NCI-H1975 = assay: Cytotoxicity against human NCI-H1975 cells after 72 hrs by MTT assay; type: functional, cell-based; details: NCI-H1975, 72 h
[3] = Chemical stability of the compound in deuterated DMSO by NMR spectroscopic analysis; type: physicochemical
K562 = assay: Cytotoxicity against human K562 cells after 72 hrs by MTT assay; type: functional, cell-based; details: K562, 72 h
A549 = assay: Cytotoxicity against human A549 cells after 72 hrs by MTT assay; type: functional, cell-based; details: A549, 72 h
[4] = Cytotoxicity against human HL60 cells after 72 hrs by MTT assay; type: functional, cell-based; details: HL-60, 72 h
[5] = Cytotoxicity against human HO8910 cells after 72 hrs by MTT assay; type: functional, cell-based; details: HO-8910, 72 h
[6] = target: T1, DNA topoisomerase 1 (Homo sapiens) (UniProt P11387); assay: Inhibition of topoisomerase 1 (unknown origin) assessed as decrease in PBR322 DNA relaxation at 5 to 40 uM after 30 mins by ethidium bromide staining-based agarose gel electrophoresis
T1 sequence (whole entry): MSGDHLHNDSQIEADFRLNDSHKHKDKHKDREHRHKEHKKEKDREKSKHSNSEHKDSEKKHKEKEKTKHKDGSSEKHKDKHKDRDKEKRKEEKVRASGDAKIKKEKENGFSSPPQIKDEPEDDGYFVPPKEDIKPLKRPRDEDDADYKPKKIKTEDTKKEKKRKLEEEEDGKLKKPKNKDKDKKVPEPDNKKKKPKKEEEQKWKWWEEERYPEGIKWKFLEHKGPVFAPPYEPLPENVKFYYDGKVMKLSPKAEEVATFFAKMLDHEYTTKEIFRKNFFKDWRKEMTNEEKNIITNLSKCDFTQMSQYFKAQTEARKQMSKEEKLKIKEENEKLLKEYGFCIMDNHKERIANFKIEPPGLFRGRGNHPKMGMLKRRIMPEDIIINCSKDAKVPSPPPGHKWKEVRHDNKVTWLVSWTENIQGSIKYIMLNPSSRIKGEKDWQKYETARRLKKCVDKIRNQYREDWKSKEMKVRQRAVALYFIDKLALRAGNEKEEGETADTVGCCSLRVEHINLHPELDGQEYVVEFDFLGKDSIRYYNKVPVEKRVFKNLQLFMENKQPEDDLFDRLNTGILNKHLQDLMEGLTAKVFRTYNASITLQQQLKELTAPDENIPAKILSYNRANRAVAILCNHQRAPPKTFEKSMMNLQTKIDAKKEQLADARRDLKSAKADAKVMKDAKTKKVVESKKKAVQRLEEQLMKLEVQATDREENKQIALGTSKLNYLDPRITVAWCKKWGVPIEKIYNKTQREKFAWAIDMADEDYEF
In short: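 Supercoiled pBR322 plasmid DNA served as substrate. Samples were resolved on 1% agarose gels and stained with ethidium bromide. Supercoiled and relaxed DNA bands were marked on the gel.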

SMILES	IC50 [1] [µM]	IC50 [2] [µM]	IC50 (NCI-H1975) [µM]	Stability [3]	IC50 (K562) [µM]	IC50 (A549) [µM]	IC50 [4] [µM]	IC50 [5] [µM]	inhibition [6]
COc1cccc2c1C(=O)c1c(O)c3c(c(O)c1C2=O)C[C@@](O)(C(=O)CO)C[C@@H]3O[C@H]1C[C@H](N)[C@H](O)[C@H](C)O1 [DOXORUBICIN HYDROCHLORIDE]	0.2	0.2	0.8						
COC(=O)[C@@]12Oc3ccc(-c4ccc(O)c5c4O[C@](C(=O)OC)([C@@H]4OC(=O)C[C@@H]4C)CC5=O)c(O)c3C(=O)C1=C(O)C[C@H](C)[C@H]2O		> 50	25.6	Unstable	18.2	> 50	7.8	> 50	
COC(=O)[C@@]12Oc3c(-c4ccc5c(c4O)C(=O)C[C@@](C(=O)OC)([C@@H]4OC(=O)C[C@@H]4C)O5)ccc(O)c3C(=O)C1=C(O)C[C@H](C)[C@H]2O	> 50		11.2	Unstable	7.1	> 50	2.6	10.1	
COC(=O)C[C@H](C)[C@@H](O)[C@]1(C(=O)OC)CC(=O)c2c(ccc(-c3ccc4c(c3O)C(=O)C3=C(O)C[C@H](C)[C@@H](O)[C@]3(C(=O)OC)O4)c2O)O1		0.7		Unstable	6.7	10.6	2.7	20.8	
COC(=O)[C@@]12Oc3ccc(-c4ccc5c(c4O)C(=O)C[C@@](C(=O)OC)([C@@H]4OC(=O)C[C@@H]4C)O5)c(O)c3C(=O)C1=C(O)C[C@H](C)[C@H]2O	9.8	6.1	> 50	Unstable	9.1	12.7	3.1	13.9	
COC(=O)[C@@]12Oc3ccc(-c4ccc5c(c4O)C(=O)C4=C(O)C[C@H](C)[C@@H](O)[C@]4(C(=O)OC)O5)c(O)c3C(=O)C1=C(O)C[C@H](C)[C@H]2O	1.5	0.9			2	2.1	1	1.5	
COC(=O)C[C@H](C)[C@@H](O)[C@]1(C(=O)OC)CC(=O)c2c(ccc(-c3ccc(O)c4c3O[C@]3(C(=O)OC)C(=C(O)C[C@H](C)[C@H]3O)C4=O)c2O)O1	2.2		2.7	Unstable	11.1		1.6	2	Active
COC(=O)[C@@]12Oc3c(-c4ccc(O)c5c4O[C@](C(=O)OC)([C@@H]4OC(=O)C[C@@H]4C)CC5=O)ccc(O)c3C(=O)C1=C(O)C[C@H](C)[C@H]2O	21.6		> 50	Unstable		> 50	9.9	> 50	

From ChEMBL document CHEMBL3739368, “Versixanthones A-F, Cytotoxic Xanthone-Chromanone Dimers from the Marine-Derived Fungus Aspergillus versicolor HDN1009” (J Nat Prod, 2015)
